# Experimental data gathered from unrelated publications.
# Lines come from different studies, so protocols differ.
# ALK: ALK tyrosine kinase receptor (ALK, Homo sapiens, UniProt Q9UM73)
# ALK C1156Y: ALK tyrosine kinase receptor (ALK, Homo sapiens, UniProt Q9UM73, C1156Y)
# ALK L1196M: ALK tyrosine kinase receptor (ALK, Homo sapiens, UniProt Q9UM73, L1196M)
SMILES,target,test,setting,remaining binding [%]
CN(CCCC(F)(F)F)c1nccc(-c2cnn3ncccc23)n1,ALK,binding,1 µM,97
CCCCN(CCCC)C(=O)CN1C[C@@H](c2cc(OC)c3c(c2)OCO3)[C@H](C(=O)O)[C@H]1CC(C)(C)CCC,ALK C1156Y,"cell-free assay, competition with immobilised ligand",1 µM,95.4
C[C@@H](c1ccc(-n2cnc3c(N)ncnc32)cc1)N1CCc2nn(C)c(Cc3ccccc3)c2C1=O,ALK C1156Y,"binding, competition with immobilised ligand",0.1 µM,57
CC1=C(C#N)[C@@H](c2ccc3[nH]nc(C)c3c2)C(C#N)=C(c2ccc(Cl)cc2)N1,ALK C1156Y,"cell-free assay, competition with immobilised ligand",1 µM,100
Cc1cnn2ncc(-c3ccnc(N(C)C)n3)c2c1,ALK,binding,1 µM,92
CCC(=O)N[C@@H]1CC[C@H](C(=O)N(C)c2ccc(-c3nc4ccccc4o3)cc2)C1,ALK,"cell-free assay, competition with immobilised ligand",1 µM,99
COc1cnc(Nc2cccc(S(N)(=O)=O)c2)nc1N1CCN(c2ccccc2)CC1,ALK L1196M,"binding, competition with immobilised ligand",1 µM,100
O=C(NCC1CCOCC1)c1n[nH]cc1NC(=O)c1c(F)cccc1F,ALK,"binding, competition with immobilised ligand",1 µM,93
C[C@H]1CCN(c2nccc(-c3cnn4ncccc34)n2)C1,ALK,binding,1 µM,82
O=C(c1ccc(Nc2ncc(Cl)c(-c3cc4ccccc4s3)n2)cc1)N1CCC(N2CCCC2)CC1,ALK,"binding, competition with immobilised ligand",1 µM,68
CN(C)c1nccc(-c2cnc3ncccn23)n1,ALK,binding,1 µM,73
CC(=O)N1CCC(c2ccc(C(=O)NC3=NCCN3)cc2C(F)(F)F)CC1,ALK C1156Y,"cell-free assay, competition with immobilised ligand",1 µM,100
N[C@@H]1CCN(c2nccc(-c3cnn4ncccc34)n2)C1,ALK,binding,1 µM,97
COc1ncc2cc3ccccc3nc2c1C#N,ALK L1196M,"cell-free assay, competition with immobilised ligand",5 µM,94
Cc1noc([C@H]2C[C@@H](c3ccc(C(F)(F)F)cc3)CN(C(=O)N3CCS(=O)(=O)C3)C2)n1,ALK,"cell-free assay, competition with immobilised ligand",1 µM,100
O=C(c1ccc(Nc2nccc(-c3cc4ccccc4s3)n2)cc1)N1CCC(N2CCCC2)CC1,ALK C1156Y,"binding, competition with immobilised ligand",1 µM,77
CN(c1nccc(-c2cnn3ncccc23)n1)C1CC1,ALK C1156Y,binding,1 µM,100
O=C(NCCCN1CCOCC1)c1ccc(Nc2ncc(Cl)c(-c3ccc(Cl)s3)n2)cc1,ALK L1196M,"binding, competition with immobilised ligand",1 µM,90
c1cncc(-c2cccc(Nc3nccc(NC4CCCCC4)n3)c2)c1,ALK C1156Y,"binding, competition with immobilised ligand",10 µM,37
